Measurements reported in ChEMBL document CHEMBL1139176, “Tetrazole and ester substituted tetrahydoquinoxalines as potent cholesteryl ester transfer protein inhibitors” (Bioorg Med Chem Lett, 2007).
pIC50: −log10 of the molar value.

test system: not listed separately; test: Solubility at pH 7.4; type: physicochemical; settings: buffer

Row | Solubility [µg/mL] | Structure (SMILES)
1 | < 0.01 | CCOC(=O)N1c2ccc(C(F)(F)F)cc2N(C(c2cc(C(F)(F)F)cc(C(F)(F)F)c2)c2nnn(C)n2)C[C@H]1CC (stereo in doubt; (D2)-55d)

test system: not listed separately; test: Clearance in rat at 2 mg/kg, iv; type: ADME, organism-based; set-up: dose 2 mg/kg, route intravenous; settings: in vivo

Row | clearance [mL/min/kg] | Structure (SMILES)
2 | 13 | CCOC(=O)N1c2ccc(C(F)(F)F)cc2N(C(c2cc(C(F)(F)F)cc(C(F)(F)F)c2)c2nnn(C)n2)C[C@H]1CC (stereo in doubt; (D2)-55d)

target: T1, Cholesteryl ester transfer protein (Homo sapiens, UniProt P11597); test: Inhibition of CETP in human plasma; type: cell-free; settings: not given
T1 sequence (P11597 whole entry): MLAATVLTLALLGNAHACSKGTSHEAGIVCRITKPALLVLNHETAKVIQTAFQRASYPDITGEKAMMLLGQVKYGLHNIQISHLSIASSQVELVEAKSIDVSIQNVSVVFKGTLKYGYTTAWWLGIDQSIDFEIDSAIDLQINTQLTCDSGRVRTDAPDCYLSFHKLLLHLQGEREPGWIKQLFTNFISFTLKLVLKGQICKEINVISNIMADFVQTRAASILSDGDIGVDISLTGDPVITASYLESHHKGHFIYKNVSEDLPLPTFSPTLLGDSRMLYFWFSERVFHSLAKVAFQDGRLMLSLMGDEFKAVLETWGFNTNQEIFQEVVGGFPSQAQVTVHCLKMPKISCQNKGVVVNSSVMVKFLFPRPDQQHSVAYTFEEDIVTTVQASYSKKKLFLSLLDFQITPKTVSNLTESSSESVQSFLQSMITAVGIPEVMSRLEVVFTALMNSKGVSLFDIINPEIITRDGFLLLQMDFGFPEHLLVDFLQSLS
Summary of the method: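 Radiometric transfer of ³H-cholesteryl ester from HDL to LDL, with human plasma supplying both CETP and LDL. Inhibitor, plasma and ³H-CE-HDL (diluted to 50 cholesterol) were incubated in 4% (v/v) final DMSO for 6 h at 37 °C. The reaction was stopped with 10 U heparin in 0.3 M MnCl₂ (final) to precipitate LDL, then spun at 1000g and supernatant (2/3 of assay volume) removed. IC50 reported.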

Row | Structure (SMILES) | pIC50
3 | CCC1CN(C(c2cc(C(F)(F)F)cc(C(F)(F)F)c2)c2nnn(C)n2)c2cc(C(F)(F)F)ccc2N1C(=O)N1CCCC1 (stereo unspecified) | 4.00
4 | CCOC(=O)N1c2ccc(C(F)(F)F)cc2N(C(c2cc(C(F)(F)F)cc(C(F)(F)F)c2)c2nnn(CC(=O)O)n2)CC1CC (stereo unspecified) | 4.26
5 | CCNC(=O)N1c2ccc(C(F)(F)F)cc2N(C(c2cc(C(F)(F)F)cc(C(F)(F)F)c2)c2nnn(C)n2)CC1CC (stereo unspecified) | 4.33
6 | CCCCC(CC)COC(=O)N1c2ccc(C(F)(F)F)cc2N(C(c2cc(C(F)(F)F)cc(C(F)(F)F)c2)c2nnn(C)n2)CC1CC (stereo unspecified) | 4.20
7 | CCC1CN(C(c2cc(C(F)(F)F)cc(C(F)(F)F)c2)c2nnn(C)n2)c2cc(C(F)(F)F)ccc2N1C(=O)N(C)C (stereo unspecified) | 4.00
8 | CCOC(=O)N1c2ccc(C(F)(F)F)cc2N(C(c2cc(C(F)(F)F)cc(C(F)(F)F)c2)c2nnn(CC(=O)OC(C)(C)C)n2)CC1CC (stereo unspecified) | 4.84
9 | CCOC(=O)N1c2ccc(C(F)(F)F)cc2N(C(c2cc(C(F)(F)F)cc(C(F)(F)F)c2)c2nnn(CC3CC3)n2)CC1CC (stereo unspecified) | 5.34
10 | CCOC(=O)N1c2ccc(C(F)(F)F)cc2N(C(c2cc(C(F)(F)F)cc(C(F)(F)F)c2)c2nnn(CCN(C)C)n2)CC1CC (stereo unspecified) | 5.11
11 | CCOC(=O)N1c2ccc(C(F)(F)F)cc2N(C(c2cc(C(F)(F)F)cc(C(F)(F)F)c2)c2nnn(CC(=O)OC)n2)CC1CC (stereo unspecified) | 4.49
12 | CCC1CN(C(c2cc(C(F)(F)F)cc(C(F)(F)F)c2)c2nnn(C)n2)c2cc(C(F)(F)F)ccc2N1C(=O)N1CCOCC1 (stereo unspecified) | 4.43
13 | CCOC(=O)N1c2ccccc2N(C(Cc2ccccc2)C(=O)OC)CC1CC (stereo in doubt; (D1)-9a) | < 4.00
14 | CCOC(=O)N1c2ccccc2N(C(Cc2cc(C(F)(F)F)cc(C(F)(F)F)c2)C(=O)OC)CC1CC (stereo in doubt; (D1)-10a) | < 4.00
15 | CCOC(=O)N1c2ccccc2N(C(C(=O)OC)c2cc(C(F)(F)F)cc(C(F)(F)F)c2)CC1CC (stereo in doubt; (D1)-16a) | 5.30
16 | CCOC(=O)N1c2cc(Cl)c(Cl)cc2N(C(C(=O)OC)c2cc(C(F)(F)F)cc(C(F)(F)F)c2)CC1CC (stereo in doubt; (D1)-18a) | 4.03
17 | CCC1CN(C(c2cc(C(F)(F)F)cc(C(F)(F)F)c2)c2nnn(C)n2)c2cc(C(F)(F)F)ccc2N1C(=O)NCCO (stereo in doubt; (D1)-33a) | 4.00
18 | CCOC(=O)N1c2ccc(C(F)(F)F)cc2N(C(c2cc(C(F)(F)F)cc(C(F)(F)F)c2)c2nnn(CC(N)=O)n2)CC1CC (stereo in doubt; (D1)-50a) | 5.28
19 | CCOC(=O)N1c2ccc(C(F)(F)F)cc2N(C(c2cc(C(F)(F)F)cc(C(F)(F)F)c2)c2nnn(C)n2)C[C@@H]1CC (stereo in doubt; (D1)-55b) | 4.32
20 | CCOC(=O)N1c2ccccc2N(C(Cc2ccccc2)C(=O)OC)CC1CC (stereo in doubt; (D2)-9b) | < 4.00
21 | CCOC(=O)N1c2ccccc2N(C(Cc2cc(C(F)(F)F)cc(C(F)(F)F)c2)C(=O)OC)CC1CC (stereo in doubt; (D2)-10b) | < 4.00
22 | CCOC(=O)N1c2ccccc2N(C(C(=O)OC)c2cc(C(F)(F)F)cc(C(F)(F)F)c2)CC1CC (stereo in doubt; (D2)-16b) | 5.07
23 | CCOC(=O)N1c2cc(Cl)c(Cl)cc2N(C(C(=O)OC)c2cc(C(F)(F)F)cc(C(F)(F)F)c2)CC1CC (stereo in doubt; (D2)-18b) | 4.03
24 | CCC1CN(C(c2cc(C(F)(F)F)cc(C(F)(F)F)c2)c2nnn(C)n2)c2cc(C(F)(F)F)ccc2N1C(=O)NCCO (stereo in doubt; (D2)-33b) | 5.34
25 | CCC1CN(C(c2cc(C(F)(F)F)cc(C(F)(F)F)c2)c2nnn(C)n2)c2cc(C(F)(F)F)ccc2N1CC1CCCCC1 (stereo in doubt; (D2)-39b) | 5.24
26 | CCOC(=O)N1c2ccc(C(F)(F)F)cc2N(C(c2cc(C(F)(F)F)cc(C(F)(F)F)c2)c2nnn(CC(N)=O)n2)CC1CC (stereo in doubt; (D2)-50b) | 4.00

These reach a higher pIC50. Values come first.

Row | pIC50 | Structure (SMILES)
27 | 6.07 | CCC1CN(C(c2cc(C(F)(F)F)cc(C(F)(F)F)c2)c2nnn(C)n2)c2cc(C(F)(F)F)ccc2N1CC1CCCC1 (stereo unspecified)
28 | 5.95 | CCCCOC(=O)N1c2ccc(C(F)(F)F)cc2N(C(c2cc(C(F)(F)F)cc(C(F)(F)F)c2)c2nnn(C)n2)CC1CC (stereo unspecified)
29 | 5.72 | CCOC(=O)N1c2ccc(Br)cc2N(C(C(=O)OC)c2cc(C(F)(F)F)cc(C(F)(F)F)c2)CC1CC (stereo unspecified)
30 | 6.63 | CCC1CN(C(c2cc(C(F)(F)F)cc(C(F)(F)F)c2)c2nnn(C)n2)c2cc(C(F)(F)F)ccc2N1C(=O)OCC(C)C (stereo unspecified)
31 | 5.36 | CCC1CN(C(c2cc(C(F)(F)F)cc(C(F)(F)F)c2)c2nnn(C)n2)c2cc(C(F)(F)F)ccc2N1C(=O)OCc1ccccc1 (stereo unspecified)
32 | 5.47 | CCOC(=O)N1c2ccc(C(F)(F)F)cc2N(C(c2cc(C(F)(F)F)cc(C(F)(F)F)c2)c2nnn(CCC#N)n2)CC1CC (stereo unspecified)
33 | 5.35 | CCOC(=O)N1c2ccc(C(F)(F)F)cc2N(C(c2cc(C(F)(F)F)cc(C(F)(F)F)c2)c2nnn(CCC(=O)OC)n2)CC1CC (stereo unspecified)
34 | 5.54 | CCC1CN(C(c2cc(C(F)(F)F)cc(C(F)(F)F)c2)c2nnn(C)n2)c2cc(C(F)(F)F)ccc2N1C[C@H]1CC[C@H](CC(=O)O)CC1 (stereo partly specified)
35 | 6.30 | CCOC(=O)N1c2ccc(C(F)(F)F)cc2N(C(C(=O)OC)c2cc(C(F)(F)F)cc(C(F)(F)F)c2)CC1CC (stereo in doubt; (D1)-22a)
36 | 6.06 | CCOC(=O)N1c2ccc(C(F)(F)F)cc2N(C(c2cc(C(F)(F)F)cc(C(F)(F)F)c2)c2nnn(C)n2)CC1CC (stereo in doubt; (D1)-28a)
37 | 5.89 | CCC1CN(C(c2cc(C(F)(F)F)cc(C(F)(F)F)c2)c2nnn(C)n2)c2cc(C(F)(F)F)ccc2N1CC1CCCCC1 (stereo in doubt; (D1)-39a)
38 | 5.64 | CCOC(=O)N1c2ccc(C(F)(F)F)cc2N(C(c2cc(C(F)(F)F)cc(C(F)(F)F)c2)c2nnn(CCO)n2)CC1CC (stereo in doubt; (D1)-46a)
39 | 6.36 | CCOC(=O)N1c2ccc(C(F)(F)F)cc2N(C(c2cc(C(F)(F)F)cc(C(F)(F)F)c2)c2nnn(C)n2)C[C@H]1CC (stereo in doubt; (D1)-55a)
40 | 6.25 | CCOC(=O)N1c2ccc(C(F)(F)F)cc2N(C(C(=O)OC)c2cc(C(F)(F)F)cc(C(F)(F)F)c2)CC1CC (stereo in doubt; (D2)-22b)
41 | 6.64 | CCOC(=O)N1c2ccc(C(F)(F)F)cc2N(C(c2cc(C(F)(F)F)cc(C(F)(F)F)c2)c2nnn(C)n2)CC1CC (stereo in doubt; (D2)-28b)
42 | 5.65 | CCOC(=O)N1c2ccc(C(F)(F)F)cc2N(C(c2cc(C(F)(F)F)cc(C(F)(F)F)c2)c2nnn(CCO)n2)CC1CC (stereo in doubt; (D2)-46b)
43 | 5.82 | CCOC(=O)N1c2ccc(C(F)(F)F)cc2N(C(c2cc(C(F)(F)F)cc(C(F)(F)F)c2)c2nnn(C)n2)C[C@@H]1CC (stereo in doubt; (D2)-55c)
44 | 6.84 | CCOC(=O)N1c2ccc(C(F)(F)F)cc2N(C(c2cc(C(F)(F)F)cc(C(F)(F)F)c2)c2nnn(C)n2)C[C@H]1CC (stereo in doubt; (D2)-55d)

test system: not listed separately; test: Half life in rat at 2 mg/kg, iv; type: ADME, organism-based; set-up: dose 2 mg/kg, route intravenous; settings: in vivo

Row | half-life [h] | Structure (SMILES)
45 | 2.4 | CCOC(=O)N1c2ccc(C(F)(F)F)cc2N(C(c2cc(C(F)(F)F)cc(C(F)(F)F)c2)c2nnn(C)n2)C[C@H]1CC (stereo in doubt; (D2)-55d)

test system: not listed separately; test: Volume of distribution in rat at 2 mg/kg, iv; type: ADME, organism-based; set-up: dose 2 mg/kg, route intravenous; settings: in vivo

Row | Vd [L/kg] | Structure (SMILES)
46 | 2.6 | CCOC(=O)N1c2ccc(C(F)(F)F)cc2N(C(c2cc(C(F)(F)F)cc(C(F)(F)F)c2)c2nnn(C)n2)C[C@H]1CC (stereo in doubt; (D2)-55d)
